A selection: hits, their analogues and other compounds. The true share with any hit is near 3.7%.
KCNK9 block: human KCNK9 channel inhibition | Q9NPC2 | HEK293 KCNK9, FluxOR thallium flux fluorescence; active compounds read low | B-score at 10 µM | actives 1.2% (n = 310,000);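 active = ratio B-score over 3 SD below the library mean, with starting fluorescence within 5 SD of its mean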;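 note: negative B-score means less thallium flux so channel inhibition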
Kir21 block: blocks the mouse Kir2.1 inward-rectifier potassium channel; P35561; HEK293-Kir2.1, FluxOR thallium flux fluorescence; active compounds read low; B-score at 10 µM; actives 0.85% (n = 310,000); AID 1672;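 active = fluorescence ratio B-score at or below minus 3 SD of library scores, with starting-brightness B-score within 2 SD, cut at about -4.2 in these data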;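 note: channel flux triggered by added potassium and thallium sulfate stimulus; B-score of peak minus minimum fluorescence over baseline after thallium stimulus; more negative B-score means stronger Kir2.1 block with less thallium influx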
KCNQ1 act: potentiators or activators of human KCNQ1 potassium channel; P51787; CHO-K1 KCNQ1, thallium flux FluxOR fluorescence; active compounds read high; B-score at 10 µM; actives 0.35% (n = 310,000);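 active = fluorescence ratio B-score, a plate-corrected score, at least three library SD, with initial intensity B-score within 5 SD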
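System: Stable KCNQ1 CHO-K1 line | Incubation: 90 min dye loading and 20 min compound exposure, both at room temperature | Measure: Ratio B score | Medium: Assay buffer for compound exposure, DMSO matched across wells | Compound dosing: Single-concentration screen | Probe or stimulus: K+/Tl+ depolarizing stimulus | Measured by: Kinetic FluxOR fluorescence, 10 s baseline plus 110 s post-stimulus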
KCNK3 inh: human KCNK3 channel inhibition, primary screen | CHO-KCNK3 thallium flux, FluxOR fluorescence; active compounds read low | AID 602410 | B-score at 10 µM | O14649 | actives 0.84% (n = 340,000);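 active = B-score under library mean minus 4 SD, starting fluorescence ratio at most library mean plus 5 SD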;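 note: more negative B-score means stronger inhibition of thallium flux through KCNK3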
KCNQ1 block: inhibitors of human KCNQ1 potassium channel | actives 1.3% (n = 310,000) | CHO-K1 KCNQ1, FluxOR thallium flux fluorescence; active compounds read high | B-score at 10 µM | P51787;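 active = compounds whose thallium flux B-score, printed positive for inhibition, exceeds three library SD while starting fluorescence stays within three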;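 note: channel opened by potassium depolarization with thallium stimulus after 20 min compound exposure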
hERG protect: shields human hERG channel from block by proarrhythmic agents. Q12809. CHO-hERG, FluxOR thallium flux, dofetilide IC70 present. activation (rescue from dofetilide block), less the hit threshold, % at 10 µM. actives 0.51% (n = 310,000);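 active = activation above the mean of controls blocked by dofetilide plus 5 SD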;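 note: thallium influx through hERG after potassium depolarization seen as dye fluorescence rise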
Target sequence (Q12809 whole entry, looked up): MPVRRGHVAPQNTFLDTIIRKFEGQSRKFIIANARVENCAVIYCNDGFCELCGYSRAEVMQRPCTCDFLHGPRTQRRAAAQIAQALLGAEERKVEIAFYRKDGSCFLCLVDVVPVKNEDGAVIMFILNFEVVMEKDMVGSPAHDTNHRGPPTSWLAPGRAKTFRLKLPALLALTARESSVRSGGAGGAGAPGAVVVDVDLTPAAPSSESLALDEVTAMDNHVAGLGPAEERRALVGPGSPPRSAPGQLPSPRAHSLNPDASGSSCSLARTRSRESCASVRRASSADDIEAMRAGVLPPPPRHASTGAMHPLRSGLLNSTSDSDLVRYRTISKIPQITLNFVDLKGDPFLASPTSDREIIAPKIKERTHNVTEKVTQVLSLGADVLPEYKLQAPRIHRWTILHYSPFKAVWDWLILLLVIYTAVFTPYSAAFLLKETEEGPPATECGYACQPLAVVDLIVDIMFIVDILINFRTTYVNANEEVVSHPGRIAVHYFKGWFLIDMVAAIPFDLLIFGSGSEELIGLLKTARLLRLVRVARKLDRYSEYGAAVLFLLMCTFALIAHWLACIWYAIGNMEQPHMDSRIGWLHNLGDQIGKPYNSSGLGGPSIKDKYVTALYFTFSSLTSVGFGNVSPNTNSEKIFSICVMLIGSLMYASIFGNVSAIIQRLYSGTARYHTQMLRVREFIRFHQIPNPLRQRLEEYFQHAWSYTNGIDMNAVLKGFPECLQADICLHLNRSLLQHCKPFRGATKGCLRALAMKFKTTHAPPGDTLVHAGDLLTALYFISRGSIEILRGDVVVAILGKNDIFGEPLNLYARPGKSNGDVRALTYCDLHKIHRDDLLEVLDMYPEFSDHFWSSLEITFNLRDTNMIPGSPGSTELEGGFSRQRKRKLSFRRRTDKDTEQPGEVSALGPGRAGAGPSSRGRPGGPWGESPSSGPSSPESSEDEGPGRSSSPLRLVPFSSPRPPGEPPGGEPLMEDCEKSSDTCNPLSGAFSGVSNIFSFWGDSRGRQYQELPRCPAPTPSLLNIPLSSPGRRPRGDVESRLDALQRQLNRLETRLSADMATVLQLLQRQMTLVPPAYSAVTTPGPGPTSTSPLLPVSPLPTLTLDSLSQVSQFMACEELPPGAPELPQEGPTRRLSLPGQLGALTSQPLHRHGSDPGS
KCNK9 inh conf: human KCNK9 inhibitor confirmation; inhibition, % at 10 µM; actives 43% (n = 4,900); shares compounds with KCNK9 block; AID 492992; HEK293 KCNK9 cells, FluxOR thallium flux fluorescence;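 active = thallium signal inhibited by more than 5 SD of the compound-free buffer control wells, on both duplicate plates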;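 note: 0% = assay buffer control wells without compound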
Kir21 sel: selectivity of KCNK9 modulators against mouse Kir2.1; Kir2.1 cells, FluxOR thallium flux fluorescence; actives 4% (n = 4,900); shares compounds with KCNK9 block; AID 492993; inhibition, % at 10 µM;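 active = thallium signal drop more than 5 SD beyond the mean of the no-compound control wells, seen in both duplicate plates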;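 note: signal is fluorescence rise after thallium addition divided by baseline fluorescence; plate controls were assay buffer only for no effect and full block by chlorpromazine control for full effect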
KCNK9 uninduced: non-induced cell nonspecific activity of KCNK9 modulators. shares compounds with KCNK9 block. non-induced KCNK9-HEK293, FluxOR thallium flux. inhibition, % at 10 µM. actives 40% (n = 4,900);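 active = thallium signal drop beyond 5 SD of the untreated control mean, on both duplicate plates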;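 note: plate controls were buffer only IC0 wells for no effect and SID17386958 at its maximal inhibitory level for full effect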
The depositor's hits bear a star; i = inactive; nt = no result shown.

SMILES | KCNK9 block | Kir21 block | KCNQ1 act | KCNK3 inh | KCNQ1 block | hERG protect | KCNK9 inh conf | Kir21 sel | KCNK9 uninduced
Cc1ccsc1/C=N/N1CCN(C2c3ccccc3-c3ccccc32)CC1 | i | -2.77 | i | i | i | -5.0 | i | i | 27.0%*
Cc1ccc(N(C)S(=O)(=O)c2cccc(C(=O)NCC(c3cccs3)N3CCOCC3)c2)cc1 (centres undefined) | i | -0.81 | i | i | i | -18.6 | nt | nt | nt
CC1(c2ccccc2)NC(=O)N(CC(=O)NCc2cccc(Cl)c2)C1=O (centres undefined) | i | -1.04 | i | i | i | -7.0 | nt | nt | nt
N=c1sccn1CC(=O)Nc1cc(S(=O)(=O)N2CCCCC2)ccc1Cl | i | -0.82 | i | i | i | -10.6 | nt | nt | nt
CSc1cnn(Cc2ccccc2)c(=O)c1SCc1ccccc1 | i | -4.56* | i | i | i | -6.2 | i | 40.0%* | 44.0%*
Cc1ccc(N2C(=O)c3ccccc3NC2c2ccccc2O)cc1 (centres undefined) | i | 1.31 | i | i | i | -1.1 | nt | nt | nt
CCn1c(SCC(=O)Nc2nccs2)nnc1-c1ccccn1 | i | -0.85 | i | i | i | -10.8 | nt | nt | nt
COc1ccc(Br)cc1S(=O)(=O)N1CCOCC1 | i | 0.05 | i | i | i | -2.2 | nt | nt | nt
Cn1c(Sc2ccc(Br)cc2)c(C=O)c2ccccc21 | -9.46* | 0.88 | i | i | i | -13.2 | 43.5%* | 36.5%* | 52.0%*
Cc1ccccc1OCc1nc2ccccc2c(=O)n1/N=C/c1cccc([N+](=O)[O-])c1 | -8.81* | 2.72 | i | i | i | -9.4 | i | i | i
CC(=O)NCCC(=O)Nc1cc(S(=O)(=O)N2CCOCC2)ccc1N1CCCC1 | i | 0.03 | i | i | i | -9.0 | nt | nt | nt
CC(C(=O)N1CCc2ccccc21)N1CCN(S(=O)(=O)c2cccc(C(F)(F)F)c2)CC1 (centres undefined) | nt | nt | nt | i | nt | nt | nt | nt | nt
O=C(CSC1=NCCN1)Nc1cccc(C(F)(F)F)c1 | -9.94* | -0.41 | i | i | i | -17.8 | 32.5%* | i | 24.5%*
O=C(NNC(=S)Nc1ccc(Cl)c(Cl)c1)c1ccccn1 | i | 0.43 | i | i | i | -11.1 | i | i | i
Cc1cccc(N2CCN(C(=O)c3ccccc3OCc3c(C)noc3C)CC2)c1C | i | -1.4 | i | i | i | -16.7 | nt | nt | nt
O=C(CN1CCN(c2cccc(C(F)(F)F)c2)CC1)Nc1cccc(C(F)(F)F)c1 | i | -0.4 | i | i | 9* | -17.1 | i | i | i
CCN(CC)c1nc2ccccc2nc1C(C#N)C(=O)NCCc1ccccc1 (centres undefined) | i | -0.59 | i | i | i | -16.3 | nt | nt | nt
N#Cc1c(Nc2ccc(Cl)cc2)s[nH]c1=O | i | -0.03 | i | i | i | -8.4 | i | i | i
CC(C)Cn1c(=O)c2c(nc3n2CCCN3CCc2ccccc2)n(C)c1=O | -8.58* | 0.34 | i | i | i | -18.0 | 45.5%* | i | i
CN(C)S(=O)(=O)c1cc(NC(=O)C2=COCCO2)ccc1Cl | nt | nt | nt | i | nt | nt | nt | nt | nt
CCOc1cc(/C=C2\C(=O)N(c3cccc(C(F)(F)F)c3)C(=O)c3ccccc32)ccc1O | i | 0.41 | i | i | i | -5.4 | nt | nt | nt
CCOC(=O)C1=C(CC)Nc2ccccc2N/C1=N\S(=O)(=O)c1ccc2ccccc2c1 | i | 0.1 | i | i | i | -17.4 | i | i | i
COc1ccccc1C(CNc1ccc(S(=O)(=O)N2CCCC2)cc1[N+](=O)[O-])N(C)C (centres undefined) | i | -1.61 | i | i | i | -6.9 | nt | nt | nt
COc1ccc(C2C(C(=O)c3ccco3)=C(O)C(=O)N2CC2CCCO2)cc1OC (centres undefined) | i | -0.05 | i | i | i | -9.5 | nt | nt | nt
CN(CCC#N)C(=O)CSc1ncnc2sc(-c3ccccc3)cc12 | i | -0.06 | i | i | i | -3.9 | nt | nt | nt
SMILES | KCNK9 block | Kir21 block | KCNQ1 act | KCNK3 inh | KCNQ1 block | hERG protect | KCNK9 inh conf | Kir21 sel | KCNK9 uninduced
O=C(N/N=C/c1cc(Br)cc(Br)c1O)c1cccc(S(=O)(=O)N2CCOCC2)c1 | -8.49* | -0.21 | i | i | i | -12.5 | 59.0%* | i | 68.0%*
Cc1ccc(C)c(C(=O)OCC(=O)N(C)c2ccccc2)c1 | i | -1.16 | i | i | i | -6.0 | i | i | i
Cc1nc(SCc2nc3c(F)cccc3[nH]2)c2oc3ccccc3c2n1 | nt | nt | nt | i | nt | nt | nt | nt | nt
Cc1ccc(C(=O)NCC(C)NC(=O)c2ccc(C)c([N+](=O)[O-])c2)cc1[N+](=O)[O-] (centres undefined) | i | 0.53 | i | i | i | -13.6 | nt | nt | nt
COc1cc(OC)c(NC(=O)c2ccc3c(SCC(=O)O)c4c(nc3c2)CCCC4)cc1Cl | i | 0.39 | i | i | i | -5.3 | nt | nt | nt
COc1ccc(-n2nc(C(=O)NCC(=O)NCCCN3CC(C)CC(C)C3)c3ccccc3c2=O)cc1Cl (centres undefined) | i | -0.87 | i | i | i | -8.0 | nt | nt | nt
O=C(COC(=O)Cc1ccccc1[N+](=O)[O-])NCc1ccccc1Cl | i | -0.47 | i | i | i | -11.9 | nt | nt | nt
CCCCOC(=O)c1ccc(NC(=S)NC(=O)c2c(Br)c(C)nn2C)cc1 | i | 2.61 | i | i | i | 2.0 | nt | nt | nt
O=C(NC1CC1)C1=C[C@H](c2csc3ccccc23)C[C@H](OCc2ccc(CO)cc2)O1 | i | -1.11 | i | i | i | -9.9 | nt | nt | nt
Cc1ccc(OCCNC(=O)c2ccc3ccccc3n2)cc1 | i | 2.25 | i | i | i | -11.9 | i | i | i
Cc1c(CN2CCC(CO)(Cc3cccc(C(F)(F)F)c3)CC2)c2ccccc2n1C | i | -3.91 | i | i | i | -30.8 | nt | nt | nt
CCOC(=O)c1cc(-c2ccc(/C=C3/C(=O)N(c4ccc(C(=O)O)cc4)N=C3C)o2)ccc1Cl | i | 1.74 | i | i | i | -15.2 | i | i | i
Cc1cccc(C)c1OCC(O)CN1CCC(CN2C(=O)c3cccc4cccc(c34)C2=O)CC1 (centres undefined) | i | 1.09 | i | i | i | -21.8 | i | i | i
COCCCNC(=S)N1CCN(c2nc3ccccc3s2)CC1 | i | -1.21 | i | i | i | -19.4 | nt | nt | nt
COC(=O)C1CCCN1C(=O)C12CC3CC(CC(C3)C1)C2 (centres undefined) | i | -0.98 | i | i | i | -8.3 | nt | nt | nt
